# System: Nicotiana tabacum
# Experiment: Cytokinin activity in tobacco callus assessed as stimulation of callus growth at 100 uM relative to 6-benzylaminopurine
# Assay type: functional
# Conditions: not given
# Summary of the method: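 Compounds dissolved in DMSO, diluted with water to 5 × 10^-2 M stock, then diluted in medium to 10^-8 to 10^-4 M. Final DMSO ≤0.2%; solvent control 0.2% DMSO. Readout was cytokinin-dependent tobacco callus growth. Activity is expressed relative to 10^-6 M BAP (=100%) at each compound's optimal concentration. Five replicates per concentration; whole test run at least twice.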
row,SMILES,Activity [%]
1,COc1cccc(OC)c1CNc1ncnc2c1ncn2C1CCCCO1 (stereo not given),57
2,COc1cccc(CNc2ncnc3c2ncn3C2CCCCO2)c1O (stereo not given),12
3,COc1cc(OC)c(OC)cc1CNc1ncnc2c1ncn2C1CCCCO1 (stereo not given),11
4,COc1cc(CNc2ncnc3c2ncn3C2CCCO2)cc(OC)c1 (stereo not given),14
5,COc1cc(CNc2ncnc3c2ncn3C2CCCO2)ccc1O (stereo not given),13
6,COc1ccc(CNc2ncnc3c2ncn3C2CCCO2)c(OC)c1OC (stereo not given),7
7,COc1cc(OC)c(OC)cc1CNc1ncnc2c1ncn2C1CCCO1 (stereo not given),14
8,COc1cc(CNc2ncnc3c2ncn3C2CCCO2)cc(OC)c1OC (stereo not given),4
9,Oc1cccc(CNc2ncnc3c2ncn3C2CCCCO2)c1O (stereo not given),3.2
10,COc1cc(CNc2ncnc3c2ncn3C2CCCCO2)cc(OC)c1OC (stereo not given),17
11,COc1cc(CNc2ncnc3c2ncn3C2CCCCO2)ccc1O (stereo not given),8.7
12,COc1cc(OC)c(CNc2ncnc3c2ncn3C2CCCCO2)c(OC)c1 (stereo not given),2
13,Oc1ccccc1CNc1ncnc2c1ncn2C1CCCO1 (stereo not given),58

# System: Triticum aestivum
# Experiment: Cytokinin activity in wheat leaf assessed as stimulation of retention of chlorophyll in excised leaves at 0.1 mM relative to 6-benzylaminopurine
# Assay type: functional
# Conditions: not given
row,SMILES,Activity [%]
1,COc1cccc(OC)c1CNc1ncnc2c1ncn2C1CCCCO1 (stereo not given),14
2,COc1ccc(CNc2ncnc3c2ncn3C2CCCCO2)c(OC)c1 (stereo not given),25
3,COc1cc(CNc2ncnc3c2ncn3C2CCCO2)cc(OC)c1 (stereo not given),8
4,COc1cc(CNc2ncnc3c2ncn3C2CCCO2)ccc1O (stereo not given),4
5,COc1ccc(CNc2ncnc3c2ncn3C2CCCO2)c(OC)c1OC (stereo not given),9
6,COc1cc(OC)c(OC)cc1CNc1ncnc2c1ncn2C1CCCO1 (stereo not given),9
7,COc1cc(CNc2ncnc3c2ncn3C2CCCO2)cc(OC)c1OC (stereo not given),10
8,COc1cc(CNc2ncnc3c2ncn3C2CCCCO2)cc(OC)c1 (stereo not given),7
9,COc1cc(CNc2ncnc3c2ncn3C2CCCCO2)cc(OC)c1OC (stereo not given),7
10,COc1cc(CNc2ncnc3c2ncn3C2CCCCO2)ccc1O (stereo not given),7
11,COc1cc(OC)c(CNc2ncnc3c2ncn3C2CCCCO2)c(OC)c1 (stereo not given),3
12,COc1ccc(CNc2ncnc3c2ncn3C2CCCCO2)cc1OC (stereo not given),8
13,COc1ccc(CNc2ncnc3c2ncn3C2CCCCO2)c(OC)c1OC (stereo not given),7
14,Oc1ccccc1CNc1ncnc2c1ncn2C1CCCO1 (stereo not given),25

# System: BJ
# Experiment: Cytotoxicity against human BJ cells after 72 hrs by MTT assay
# Assay type: ADME, cell-based
# Conditions: not given
row,SMILES,IC50 [µM]
1,COc1cccc(OC)c1CNc1ncnc2c1ncn2C1CCCCO1 (stereo not given),> 100
2,COc1ccc(CNc2ncnc3c2ncn3C2CCCCO2)c(OC)c1 (stereo not given),> 25
3,COc1cccc(CNc2ncnc3c2ncn3C2CCCCO2)c1O (stereo not given),> 100
4,COc1cc(OC)c(OC)cc1CNc1ncnc2c1ncn2C1CCCCO1 (stereo not given),> 100
5,COc1cc(CNc2ncnc3c2ncn3C2CCCO2)cc(OC)c1 (stereo not given),> 100
6,COc1cc(CNc2ncnc3c2ncn3C2CCCO2)ccc1O (stereo not given),> 100
7,COc1ccc(CNc2ncnc3c2ncn3C2CCCO2)c(OC)c1OC (stereo not given),> 100
8,COc1cc(OC)c(OC)cc1CNc1ncnc2c1ncn2C1CCCO1 (stereo not given),> 100
9,COc1cc(CNc2ncnc3c2ncn3C2CCCO2)cc(OC)c1OC (stereo not given),> 100
10,COc1cc(CNc2ncnc3c2ncn3C2CCCCO2)cc(OC)c1 (stereo not given),> 100
11,Oc1cccc(CNc2ncnc3c2ncn3C2CCCCO2)c1O (stereo not given),63.3
12,COc1cc(CNc2ncnc3c2ncn3C2CCCCO2)cc(OC)c1OC (stereo not given),> 100
13,COc1cc(CNc2ncnc3c2ncn3C2CCCCO2)ccc1O (stereo not given),> 100
14,COc1cc(OC)c(CNc2ncnc3c2ncn3C2CCCCO2)c(OC)c1 (stereo not given),> 50
15,COc1ccc(CNc2ncnc3c2ncn3C2CCCCO2)cc1OC (stereo not given),> 100
16,COc1ccc(CNc2ncnc3c2ncn3C2CCCCO2)c(OC)c1OC (stereo not given),> 37.5
17,Oc1ccccc1CNc1ncnc2c1ncn2C1CCCO1 (stereo not given),> 100

# System: Amaranthus
# Experiment: Cytokinin activity in cotyledons assessed as dark induction of betacyanin synthesis at 100 uM relative to 6-benzylaminopurine
# Assay type: functional
# Conditions: not given
row,SMILES,Activity [%]
1,COc1cccc(OC)c1CNc1ncnc2c1ncn2C1CCCCO1 (stereo not given),13
2,COc1ccc(CNc2ncnc3c2ncn3C2CCCCO2)c(OC)c1 (stereo not given),9
3,COc1cccc(CNc2ncnc3c2ncn3C2CCCCO2)c1O (stereo not given),18
4,COc1cc(OC)c(OC)cc1CNc1ncnc2c1ncn2C1CCCCO1 (stereo not given),3
5,COc1cc(CNc2ncnc3c2ncn3C2CCCO2)cc(OC)c1 (stereo not given),18
6,COc1cc(CNc2ncnc3c2ncn3C2CCCO2)ccc1O (stereo not given),17
7,COc1ccc(CNc2ncnc3c2ncn3C2CCCO2)c(OC)c1OC (stereo not given),15
8,COc1cc(OC)c(OC)cc1CNc1ncnc2c1ncn2C1CCCO1 (stereo not given),14
9,COc1cc(CNc2ncnc3c2ncn3C2CCCO2)cc(OC)c1OC (stereo not given),17
10,COc1cc(CNc2ncnc3c2ncn3C2CCCCO2)cc(OC)c1 (stereo not given),9
11,Oc1cccc(CNc2ncnc3c2ncn3C2CCCCO2)c1O (stereo not given),8
12,COc1cc(CNc2ncnc3c2ncn3C2CCCCO2)cc(OC)c1OC (stereo not given),19
13,COc1cc(CNc2ncnc3c2ncn3C2CCCCO2)ccc1O (stereo not given),26
14,COc1cc(OC)c(CNc2ncnc3c2ncn3C2CCCCO2)c(OC)c1 (stereo not given),14
15,COc1ccc(CNc2ncnc3c2ncn3C2CCCCO2)cc1OC (stereo not given),8
16,COc1ccc(CNc2ncnc3c2ncn3C2CCCCO2)c(OC)c1OC (stereo not given),4
17,Oc1ccccc1CNc1ncnc2c1ncn2C1CCCO1 (stereo not given),41

# System: MCF7
# Experiment: Cytotoxicity against human MCF7 cells after 72 hrs by Calcein AM assay
# Assay type: ADME, cell-based
# Conditions: MCF7, 72 h
row,SMILES,IC50 [µM]
1,COc1cccc(OC)c1CNc1ncnc2c1ncn2C1CCCCO1 (stereo not given),> 100
2,COc1ccc(CNc2ncnc3c2ncn3C2CCCCO2)c(OC)c1 (stereo not given),> 25
3,COc1cccc(CNc2ncnc3c2ncn3C2CCCCO2)c1O (stereo not given),> 100
4,COc1cc(OC)c(OC)cc1CNc1ncnc2c1ncn2C1CCCCO1 (stereo not given),> 100
5,COc1cc(CNc2ncnc3c2ncn3C2CCCO2)cc(OC)c1 (stereo not given),> 100
6,COc1cc(CNc2ncnc3c2ncn3C2CCCO2)ccc1O (stereo not given),> 100
7,COc1ccc(CNc2ncnc3c2ncn3C2CCCO2)c(OC)c1OC (stereo not given),> 100
8,COc1cc(OC)c(OC)cc1CNc1ncnc2c1ncn2C1CCCO1 (stereo not given),> 100
9,COc1cc(CNc2ncnc3c2ncn3C2CCCO2)cc(OC)c1OC (stereo not given),> 100
10,COc1cc(CNc2ncnc3c2ncn3C2CCCCO2)cc(OC)c1 (stereo not given),> 100
11,Oc1cccc(CNc2ncnc3c2ncn3C2CCCCO2)c1O (stereo not given),> 100
12,COc1cc(CNc2ncnc3c2ncn3C2CCCCO2)cc(OC)c1OC (stereo not given),> 100
13,COc1cc(CNc2ncnc3c2ncn3C2CCCCO2)ccc1O (stereo not given),> 100
14,COc1cc(OC)c(CNc2ncnc3c2ncn3C2CCCCO2)c(OC)c1 (stereo not given),> 50
15,COc1ccc(CNc2ncnc3c2ncn3C2CCCCO2)cc1OC (stereo not given),> 100
16,COc1ccc(CNc2ncnc3c2ncn3C2CCCCO2)c(OC)c1OC (stereo not given),> 37.5
17,Oc1ccccc1CNc1ncnc2c1ncn2C1CCCO1 (stereo not given),> 100

# System: K562
# Experiment: Cytotoxicity against human K562 cells after 72 hrs by Calcein AM assay
# Assay type: ADME, cell-based
# Conditions: K562, 72 h
row,SMILES,IC50 [µM]
1,COc1cccc(OC)c1CNc1ncnc2c1ncn2C1CCCCO1 (stereo not given),10.3
2,COc1ccc(CNc2ncnc3c2ncn3C2CCCCO2)c(OC)c1 (stereo not given),> 25
3,COc1cccc(CNc2ncnc3c2ncn3C2CCCCO2)c1O (stereo not given),> 100
4,COc1cc(OC)c(OC)cc1CNc1ncnc2c1ncn2C1CCCCO1 (stereo not given),> 100
5,COc1cc(CNc2ncnc3c2ncn3C2CCCO2)cc(OC)c1 (stereo not given),> 100
6,COc1cc(CNc2ncnc3c2ncn3C2CCCO2)ccc1O (stereo not given),> 100
7,COc1ccc(CNc2ncnc3c2ncn3C2CCCO2)c(OC)c1OC (stereo not given),> 100
8,COc1cc(OC)c(OC)cc1CNc1ncnc2c1ncn2C1CCCO1 (stereo not given),> 100
9,COc1cc(CNc2ncnc3c2ncn3C2CCCO2)cc(OC)c1OC (stereo not given),> 100
10,COc1cc(CNc2ncnc3c2ncn3C2CCCCO2)cc(OC)c1 (stereo not given),> 100
11,Oc1cccc(CNc2ncnc3c2ncn3C2CCCCO2)c1O (stereo not given),92
12,COc1cc(CNc2ncnc3c2ncn3C2CCCCO2)cc(OC)c1OC (stereo not given),> 100
13,COc1cc(CNc2ncnc3c2ncn3C2CCCCO2)ccc1O (stereo not given),> 100
14,COc1cc(OC)c(CNc2ncnc3c2ncn3C2CCCCO2)c(OC)c1 (stereo not given),> 50
15,COc1ccc(CNc2ncnc3c2ncn3C2CCCCO2)cc1OC (stereo not given),> 100
16,COc1ccc(CNc2ncnc3c2ncn3C2CCCCO2)c(OC)c1OC (stereo not given),> 37.5
17,Oc1ccccc1CNc1ncnc2c1ncn2C1CCCO1 (stereo not given),> 100
